Kir21 inh – Kir2.1 (mouse) channel inhibition | AID 1672 | P35561 | B-score at 10 µM | HEK293-Kir2.1, FluxOR thallium flux fluorescence; active compounds read low | actives 0.85% (n = 310,000);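 active = fluorescence ratio B-score at or below minus 3 SD of library scores, with starting-brightness B-score within 2 SD, cut at about -4.2 in these data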;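 note: channel flux triggered by added potassium and thallium sulfate stimulus; B-score of peak minus minimum fluorescence over baseline after thallium stimulus; more negative B-score means stronger Kir2.1 block with less thallium influx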
Target sequence (P35561 whole entry, looked up): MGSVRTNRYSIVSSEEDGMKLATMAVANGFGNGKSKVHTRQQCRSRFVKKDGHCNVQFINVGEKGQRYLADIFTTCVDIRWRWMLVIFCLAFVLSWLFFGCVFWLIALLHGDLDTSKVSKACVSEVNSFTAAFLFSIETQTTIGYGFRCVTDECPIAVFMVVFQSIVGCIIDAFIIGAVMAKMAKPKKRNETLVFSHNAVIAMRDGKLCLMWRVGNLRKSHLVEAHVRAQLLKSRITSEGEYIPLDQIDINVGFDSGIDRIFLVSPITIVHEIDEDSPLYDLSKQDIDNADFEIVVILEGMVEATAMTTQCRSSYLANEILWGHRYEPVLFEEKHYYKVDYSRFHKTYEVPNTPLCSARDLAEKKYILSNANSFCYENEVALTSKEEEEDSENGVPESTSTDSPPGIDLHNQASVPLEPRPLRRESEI
KCNK3 block – human KCNK3 channel inhibition, primary screen | B-score at 10 µM | actives 0.84% (n = 340,000) | O14649 | CHO-KCNK3 thallium flux, FluxOR fluorescence; active compounds read low;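 active = B-score under library mean minus 4 SD, starting fluorescence ratio at most library mean plus 5 SD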;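 note: more negative B-score means stronger inhibition of thallium flux through KCNK3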
KCNK9 block – inhibitors of human KCNK9 two-pore domain potassium channel; Q9NPC2; HEK293 KCNK9, FluxOR thallium flux fluorescence; active compounds read low; B-score at 10 µM; actives 1.2% (n = 310,000); AID 488922;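 active = ratio B-score over 3 SD below the library mean, with starting fluorescence within 5 SD of its mean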;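 note: negative B-score means less thallium flux so channel inhibition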
hERG protect – compounds protecting human hERG from proarrhythmic drug block; AID 1511; activation (rescue from dofetilide block), less the hit threshold, % at 10 µM; actives 0.51% (n = 310,000); Q12809; CHO-hERG, FluxOR thallium flux, dofetilide IC70 present;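 active = activation above the mean of controls blocked by dofetilide plus 5 SD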;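 note: thallium influx through hERG after potassium depolarization seen as dye fluorescence rise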
KCNQ1 act – potentiates or activates the human KCNQ1 potassium channel; P51787; CHO-K1 KCNQ1, thallium flux FluxOR fluorescence; active compounds read high; B-score at 10 µM; actives 0.35% (n = 310,000); AID 2648;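 active = fluorescence ratio B-score, a plate-corrected score, at least three library SD, with initial intensity B-score within 5 SD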
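Schedule – 37 °C overnight plating, 90-min dark dye load, 20-min compound pretreatment · System – stable KCNQ1 CHO-K1 line · Probe or stimulus – thallium- and potassium-containing depolarizing buffer · Measured by – kinetic FluxOR fluorescence, 10 s baseline plus 110 s post-stimulus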
KCNQ1 inh – inhibitors of human KCNQ1 potassium channel | CHO-K1 KCNQ1, FluxOR thallium flux fluorescence; active compounds read high | actives 1.3% (n = 310,000) | B-score at 10 µM | P51787 | AID 2642;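 active = compounds whose thallium flux B-score, printed positive for inhibition, exceeds three library SD while starting fluorescence stays within three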;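 note: channel opened by potassium depolarization with thallium stimulus after 20 min compound exposure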
Starred values were filed as active, the others as inactive. A selection: hits, their analogues and other compounds. The true share with any hit is near 3.8%.

C/C(=N/NC(=O)CN(c1ccccc1)S(=O)(=O)c1ccccc1)c1ccccc1O was read as Kir21 inh -0.05, KCNK3 block inactive, KCNK9 block inactive, hERG protect -3, KCNQ1 act inactive and KCNQ1 inh inactive.
`COc1ccc(CCNc2ncnc3c2nnn3Cc2ccccc2)cc1OC` gave Kir21 inh 2, KCNK3 block inactive, KCNK9 block inactive, hERG protect 3, KCNQ1 act inactive and KCNQ1 inh inactive.
Screening O=C(Cc1cccc(NC(=O)C2CCCN(C(=O)C3CCCC3)C2)c1)Nc1cccc(C(=O)N2CCCCC2)c1 (configuration not stated) returned KCNK3 block inactive.
Cc1ccc(S(=O)(=O)c2c(C)nn(C(C)(C)C)c2OC(=O)C2CCCC2)cc1 was read as Kir21 inh -0.69, KCNK3 block -8.8*, KCNK9 block -8*, hERG protect -3, KCNQ1 act inactive and KCNQ1 inh inactive.
`Fc1ccc(-n2c(Cc3cccs3)n[nH]c2=S)cc1Cl` gave Kir21 inh -4.2*, KCNK3 block inactive, KCNK9 block inactive, hERG protect -8, KCNQ1 act inactive and KCNQ1 inh inactive.
O=C(c1ccco1)N1CCN(S(=O)(=O)c2ccc(F)cc2)CC1 was read as Kir21 inh -0.1, KCNK3 block inactive, KCNK9 block inactive, hERG protect -6, KCNQ1 act inactive and KCNQ1 inh inactive.
COc1ccc(C(=O)Nn2cnc3scc(-c4cccs4)c3c2=O)c(O)c1 was read as Kir21 inh -1.2, KCNK3 block -11*, KCNK9 block inactive, hERG protect -13, KCNQ1 act inactive and KCNQ1 inh inactive.
Screening COc1ccc(N=C2S/C(=C\c3ccc(Cl)c([N+](=O)[O-])c3)C(=O)N2CCN(C)C)cc1 returned Kir21 inh 0.21, KCNK3 block inactive, KCNK9 block inactive, hERG protect -35, KCNQ1 act inactive and KCNQ1 inh 10*.
For COC(=O)N1C(=O)[C@@](Cc2ccccc2)(c2ccccc2)N1C(=O)OC the results were Kir21 inh 0.67, KCNK3 block inactive, KCNK9 block inactive, hERG protect 5.4*, KCNQ1 act inactive and KCNQ1 inh inactive.
For COC(=O)c1ccc(CNC(=O)c2ccc(OCC(=O)N3CCOCC3)c(OC)c2)cc1 the results were Kir21 inh -2.2, KCNK3 block inactive, KCNK9 block inactive, hERG protect -17, KCNQ1 act inactive and KCNQ1 inh inactive.
`Cc1ccc(-n2cc(CNCCc3cscn3)c(-c3ccc(F)cc3)n2)cc1` gave Kir21 inh -2.6, KCNK3 block inactive, KCNK9 block inactive, hERG protect -21, KCNQ1 act inactive and KCNQ1 inh inactive.
For S=C(NCCC(c1ccccc1)c1ccccc1)Nc1cccc(Cl)c1 the results were Kir21 inh 1.2, KCNK3 block inactive, KCNK9 block inactive, hERG protect -8, KCNQ1 act inactive and KCNQ1 inh 9*.
CCCn1c(O)c(N=NC(=O)c2cccnc2)c2cc(Br)ccc21 was read as Kir21 inh -0.46, KCNK3 block inactive, KCNK9 block inactive, hERG protect -10, KCNQ1 act inactive and KCNQ1 inh inactive.
`Cc1cc(C)n2nc(C(=O)N/N=C/c3cccs3)nc2n1` gave Kir21 inh -0.77, KCNK3 block inactive, KCNK9 block inactive, hERG protect -3, KCNQ1 act inactive and KCNQ1 inh inactive.
`COC(=O)c1sc(NC(=S)NC(=O)c2ccc(F)cc2)nc1C` gave Kir21 inh -1.3, KCNK9 block inactive, hERG protect -4, KCNQ1 act inactive and KCNQ1 inh inactive.
Screening O=S(=O)(c1ccc(SCc2ccc(Br)cc2)nc1)N1CCCCC1 returned KCNK3 block -10*.
CC(NC(=S)Nc1ccc([N+](=O)[O-])cc1)c1ccncc1 (configuration not stated) was read as Kir21 inh 0.23, KCNK3 block inactive, KCNK9 block inactive, hERG protect 0, KCNQ1 act inactive and KCNQ1 inh 7*.
Screening Cc1ccccc1Cn1ccc(NC(=O)c2cnn3c(C(F)(F)F)cc(-c4ccco4)nc23)n1 returned Kir21 inh -0.15, KCNK3 block inactive, KCNK9 block -7.6*, hERG protect -15, KCNQ1 act inactive and KCNQ1 inh inactive.
